Activity calls are given as the source filed them. No cut-off for these calls is given here.
Assays:
[1] = system: HCC44; assay: Cytotoxicity against human HCC44 cells; assay type: functional, cell-based
[2] = system: HCT-116; assay: Cytotoxicity against human HCT116 cells assessed as growth inhibition by MTS assay; assay type: functional, cell-based
How it was run: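 HCT-116 colorectal cells, cultured as in earlier work, were tested by colorimetric MTS assay. Compounds were supplied in DMSO from a 10 mg mL⁻¹ stock. IC50 came from a four-parameter sigmoidal fit, and values are averages of three measurements. Controls were DMSO (negative) and etoposide (positive, 4 mg mL⁻¹ stock in DMSO).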

[3] = system: HCT-116; assay: Cytotoxicity against human HCT116 cells assessed as growth inhibition at 78.125 ug/ml by MTS assay relative to control; assay type: functional; conditions: read-out: GI
[4] = system: Escherichia coli; assay: Antibacterial activity against Escherichia coli MG1655 at 10 ug after 48 hrs by disk diffusion method; assay type: functional; conditions: K-12 substr. MG1655
How it was run: (§1)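 Kirby–Bauer disk diffusion on LB agar swabbed with inocula from 24 h LB (pH 7.0) precultures grown at rt, 200 rpm. Each 6 mm paper disc carried 10 μg compound, applied as […] in MeOH and dried before placement. Controls were MeOH (10 μL) as negative and ciprofloxacin 5 μg as positive. Plates were incubated 48 h.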

[5] = Drug metabolism assessed as compound formation from ammosamide C; assay type: physicochemical
How it was run: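 Ammosamide C TFA salt kept at rt in seawater-based A1 medium pH 10.0 (1.0 mg/500 μL; pH 6.8 control), PBS pH 10 (2.0 mg/1.0 mL), saturated NaHCO₃ pH 8.1 (2.0 mg/1.0 mL), or PBS pH 10 with 7 equiv L-cysteine. Products followed over days by analytical C18 ELSD-UV/vis-HPLC (1–60% CH₃CN, 0.1% formic acid), plus LC-HRMS for the buffer reactions.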

[6] = Stability of the compound in culture medium
[7] = Drug metabolism assessed as half life for ammosamide B formation; assay type: physicochemical
[8] = system: Bacillus oceanisediminis; assay: Antibacterial activity against Bacillus oceanisediminis CNY-977 at 10 ug after 48 hrs by disk diffusion method; assay type: functional; how it was run: as §1
[9] = Homo sapiens, HCT-116, read-out: IC50

Structure (SMILES)	IC50 [2, 9] [µM]	inhibition of growth at 78.125 µg/mL [3] [%]	IC50 ([2]; hct-116)	Activity [4]	other results
CC(C)/N=C1\c2cc(C(N)=O)nc3c(N)c(Cl)c(N)c(c23)N1C	–	–	–	–	IC50 [1]: 1.1 µM
CCCCCC/N=C1\c2cc(C(N)=O)nc3c(N)c(Cl)c(N)c(c23)N1C	–	–	–	–	IC50 [1]: 0.5 µM
CCCNC1=[N+](C)c2c(N)c(Cl)c(N)c3nc(C(N)=O)cc1c23	6.8	–	–	–	–
CNC(=O)c1cc(C(N)=O)nc2c1C(=O)C(=O)C(Cl)=C2N	–	97	Not Active	–	–
CN1C(=S)c2cc(C(N)=O)nc3c(N)c(Cl)c(N)c1c23	–	19	Not Active	Active	–
CN1C(=O)c2cc(C(N)=O)nc3c(N)c(Cl)c(N)c1c23 [AMMOSAMIDE B]	29	–	–	Active	Drug metabolism [5]: Metabolite_Detected
CC(=O)NCCSC1=[N+](C)c2c(N)c(Cl)c(N)c3nc(C(N)=O)cc1c23	–	26	Not Active	–	–
C[N+]1=Cc2cc(C(N)=O)nc3c(N)c(Cl)c(N)c1c23	5.5	–	–	Active	Stability [6]: Stable; t1/2 [7]: 240 h; Activity [8]: Active
COc1cc([C@@H]2c3cc4c(cc3[C@@H](O[C@@H]3O[C@@H]5CO[C@@H](C)O[C@H]5[C@H](O)[C@H]3O)[C@H]3COC(=O)[C@H]23)OCO4)cc(OC)c1O [ETOPOSIDE]	0.49 to 4.9	–	–	–	–
CN1/C(=N/c2ccc(Cl)cc2)c2cc(C(N)=O)nc3c(N)c(Cl)c(N)c1c23	39	–	–	–	–
